Only some compounds are listed: those with a hit (about 3.6% of all), similar ones and a draw of the others.
ZTA DNA inh: counter-screen for EBNA-1 inhibitors: inhibitors of Epstein-Barr virus ZTA | P03206 | ZTA-DNA binding, fluorescence polarization | inhibition, % at 11 µM | 0.15% of 320,000 active | AID 2234; in the data active means inhibition above about 33%
Target sequence (P03206 whole entry, looked up): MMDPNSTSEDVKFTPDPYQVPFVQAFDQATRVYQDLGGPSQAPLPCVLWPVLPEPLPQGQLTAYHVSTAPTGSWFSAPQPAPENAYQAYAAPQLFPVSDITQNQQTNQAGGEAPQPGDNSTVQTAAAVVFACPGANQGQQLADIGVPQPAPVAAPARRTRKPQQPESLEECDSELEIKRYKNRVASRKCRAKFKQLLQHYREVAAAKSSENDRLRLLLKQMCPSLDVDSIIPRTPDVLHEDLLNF
DNA FID counter: fluorescent intercalator displacement, NS3 helicase counter-screen. DNA fluorescent intercalator displacement, fluorescence. inhibition, % at 7.9 µM. 0.17% of 290,000 active. AID 1845; in the data active means inhibition above about 37%;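 further: 0% = vehicle and 100% = reference compound; higher means more ethidium bromide displaced from hairpin DNA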
NS3 helicase inh: blocks Hepatitis C virus NS3 helicase unwinding; 0.56% of 290,000 active; NS3 helicase DNA unwinding, Cy5 molecular beacon fluorescence; inhibition, % at 10.9 µM;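 active means inhibition above the mean of all tested compounds plus 3 SD, set per campaign, cut at about 35% in these data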;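 further: 0% = DMSO wells and 100% = thioflavine S control wells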
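Assay system – hepatitis C virus NS3 helicase domain fragment enzyme · Buffer or medium – MOPS pH 6.5, MgCl2, DTT, Tween20, BSA · Reagent – Cy5/quencher beacon DNA duplex and ATP to start · Compound – single 10.9 µM dose · Timing – 1 h at 25 °C · Technique – Cy5 beacon fluorescence read at start and 1 h · Measure – % inhibition of unwinding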
GRIN3A LBD mod: modulates the human NR3A ligand-binding domain | NR3A LBD differential scanning fluorimetry, Tm shift; 0% = protein alone, 100% = glycine-bound protein | Tm shift relative to glycine control, % at 25 µM | 2.5% of 340,000 active | AID 1259313;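 active means melting temperature shift of at least 10% of the positive control shift, at one fixed dose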
EBNA-1 inhibitor: blocks EBNA-1 binding to DNA | EBNA-1 DNA binding, fluorescence polarization | inhibition, % at 14.8 µM | 0.34% of 300,000 active; in the data active means inhibition above about 28%
FGF22 binding: binders of recombinant human FGF22 by thermal shift | 1.5% of 340,000 active | SYPRO orange fluorescence; percent of sucrose octasulfate shift, DMSO zero | activity (Tm shift, normalised), % at 9.99 µM | Q9HCT0;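 active means mean Tm shift, scaled 0 neutral to 100 positive control, at about 1.3% or above, every replicate too, limit read from the data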
Target sequence (Q9HCT0 whole entry, looked up): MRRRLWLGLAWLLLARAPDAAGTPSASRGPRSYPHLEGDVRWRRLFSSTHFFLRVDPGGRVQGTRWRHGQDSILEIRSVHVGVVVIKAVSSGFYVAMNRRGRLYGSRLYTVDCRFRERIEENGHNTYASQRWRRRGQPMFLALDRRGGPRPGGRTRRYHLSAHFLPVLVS
* hit, by the source's call; . = no result shown.

SMILES	ZTA DNA inh	DNA FID counter	NS3 helicase inh	GRIN3A LBD mod	EBNA-1 inhibitor	FGF22 binding
CCOc1ccc(C(=O)Nc2ccc(-c3nc4ccccc4[nH]3)cc2)cc1[N+](=O)[O-]	27.7	-0.1	-2.6	211.8*	15.7	.
COc1ccc(S(=O)(=O)Nc2ccc3c(c2)CC(=O)N([C@H](C)CO)C[C@@H](C)[C@@H](CN(C)C)O3)cc1	.	.	.	.	.	0.2
Cn1c(=O)c2[nH]c(Cc3cccc(O)c3)nc2n(C)c1=O	.	.	.	-2.1	.	.
COc1cccc(NC(=O)c2ccc(-c3ccccc3[N+](=O)[O-])o2)c1	3.6	1.9	4.8	27.6*	3.9	0.1
Cc1cc([N+](=O)[O-])ccc1NC(=O)c1ccco1	-17.6	-10.6	-2.1	-2.2	1.5	0.6
CCOc1ccc2nc3cc(NCc4ccc(OC)cc4)ccc3c(N)c2c1	101.0*	6.9	-57.0	3.0	13.1	.
O=C(NCC[C@@H]1CC[C@@H](NC(=O)C2CCCCC2)[C@H](CO)O1)c1cc(Cl)cc(Cl)c1	.	.	.	.	.	0.4
Cc1ccc2nc(/C(C#N)=C/c3ccc(-c4cccc([N+](=O)[O-])c4)o3)[nH]c2c1	-2.5	1.0	6.1	13.3*	3.7	0.2
COc1ccc(CN(C)C[C@H]2OCc3cnnn3CCCC(=O)N([C@@H](C)CO)C[C@H]2C)cc1	.	.	.	.	.	0.0
CCCOc1ccc(NC(=O)CC2C(=O)N(Cc3ccccc3)C(=S)N2Cc2cccs2)cc1 (stereo not given)	15.0	-3.3	11.3	16.5*	-4.9	0.2
COc1ccc(-c2noc(N3CCCC(C(=O)Nc4ccccc4F)C3)n2)cc1 (stereo not given)	9.3	-20.9	-8.4	12.8*	22.1	0.2
CC1=CC(C)C2(CO)COC(c3cccnc3)C1C2C (stereo not given)	-2.2	-4.1	6.2	-1.0	9.8	43.0*
CN(C)C(=O)[C@@H]1[C@@H](CO)[C@@H]2Cn3c(ccc(/C=C/c4ccccc4)c3=O)[C@@H]2N1C(=O)c1cnccn1	.	.	.	.	.	0.3
Cc1cccc(C)c1NC(=O)Cn1c(=O)c(N2CCCCC2)c(N)n(C)c1=O	.	.	.	-10.1	.	-0.9
CC1=Nc2ccccc2/C1=C\c1sc(Nc2ccc(C)cc2)nc1O	0.7	1.0	1.2	21.4*	4.2	-0.2
N#CC1=C(N)Oc2ccc3ccccc3c2C1c1cccnc1 (stereo not given)	.	-18.1	-4.0	1.3	.	43.2*
Cc1noc(C)c1NC(=O)N(C)C[C@H]1Oc2ccc(NC(=O)Cc3cn(C)c4ccccc34)cc2C(=O)N([C@@H](C)CO)C[C@H]1C	.	.	.	.	.	-0.2
O=C(Cn1nc(-c2ccccc2)ccc1=O)Nc1ccc(NC(=O)c2ccccn2)cc1	7.8	-5.7	3.4	1.6	14.3	43.8*
COc1cccc(C(=O)/C=C/Nc2ccc(S(=O)(=O)Nc3ccc(C(C)=O)cc3)cc2)c1	13.8	-5.3	1.6	24.4*	-3.4	0.4
Cc1ccc(N(C)S(=O)(=O)c2c[nH]c3ccc([N+](=O)[O-])cc23)cc1	4.7	22.3	-12.2	117.0*	-7.9	0.0
COCC(=O)N1C[C@H](C)[C@@H](OC)CN(C)C(=O)c2cc(NC(=O)NC(C)C)ccc2OC[C@H]1C	.	.	.	.	.	-0.1
Cc1nn(-c2ccccc2)c(C)c1/C=N/NC(=O)c1cc(-c2ccc(Cl)s2)[nH]n1	10.4	-3.4	3.5	11.9*	-8.9	.
CC(=O)NNC(=O)CCn1nnc2ccccc21	-9.1	-0.4	5.6	0.6	-7.0	43.9*
COc1ccc(-c2csc(NC(=O)CN3C(=O)C4CCCCC4C3=O)n2)cc1OC (stereo not given)	-1.9	-26.8	-11.2	11.8*	-2.7	-0.2
COc1ccc(S(=O)(=O)N2CCCCN3[C@@H](CO)[C@H](c4ccc(C#CC5CC5)cc4)[C@@H]3C2)cc1	.	.	.	.	.	-0.5
SMILES	ZTA DNA inh	DNA FID counter	NS3 helicase inh	GRIN3A LBD mod	EBNA-1 inhibitor	FGF22 binding
C[C@@H](NC(=O)C[C@H]1CC[C@@H](NC(=O)Cc2ccccn2)[C@H](CO)O1)c1ccccc1	.	.	.	.	.	0.0
CC12C=CC3(O1)C(C(=O)N1CCCOC13)C2C(=O)O (stereo not given)	1.5	4.3	2.0	-1.3	-7.8	43.3*
CO[C@@H](CN(C)S(=O)(=O)c1ccc(Cl)cc1)[C@H](C)CN(C(=O)Nc1ccccc1F)[C@H](C)CO	.	.	.	.	.	-0.2
C[C@H](CO)N1C[C@H](C)[C@H](CN(C)C(=O)Nc2ccc(C(F)(F)F)cc2)OCCCC[C@H](C)Oc2ccc(NC(=O)Nc3ccc4c(c3)OCO4)cc2C1=O	.	.	.	.	.	0.2
CC=Cc1ccc2n(c1=O)C[C@@H]1[C@@H](CO)[C@H](C(=O)N[C@@H](C)c3ccccc3)[C@H]2N1Cc1cncnc1 (mixture of isomers)	.	.	.	.	.	-0.3
CCCc1cc(=O)oc2c(C)c(OCC(=O)N3CCC[C@@H]3C(=O)O)ccc12	3.2	-31.9	15.4	-2.4	-2.3	-0.3
CO[C@H]1CN(C)C(=O)c2ccc(NC(C)=O)cc2OC[C@@H](C)N(Cc2cncnc2)C[C@H]1C	.	.	.	.	.	-0.3
C[C@@H]1CN([C@@H](C)CO)C(=O)c2cc(NS(=O)(=O)c3ccccc3)ccc2O[C@@H](C)CCCCO[C@H]1CN(C)C(=O)CCC(F)(F)F	.	.	.	.	.	-0.3
CCN(CC)S(=O)(=O)c1cccc(NC(=O)Nc2cccc(C(F)(F)F)c2)c1	2.2	-5.3	-0.6	31.0*	13.7	.
O=C(CCc1ccccc1)NC(NC(=S)Nc1ccc(Br)cc1)C(Cl)(Cl)Cl (stereo not given)	-2.2	-0.5	-1.6	13.7*	4.9	0.3
Cc1cccc(NC(=S)/N=C(\N)Nc2nc(C)c3ccc(C)cc3n2)c1	8.5	2.6	11.1	-28.2	13.0	.
CCOC(=O)c1ccc(NC(=O)CC2S/C(=N/N=C3/NC(=O)CS3)NC2=O)cc1 (stereo not given)	8.3	-14.7	-19.9	1.2	2.8	0.0
CN(C)CCCC(C)(O)C(Cc1ccccc1)c1ccccc1 (stereo not given)	16.8	16.3	-22.3	14.0*	8.2	0.0
O=C(Nc1ccc(C(=O)N2CCCCC2)cc1)Nc1cccc(Cl)c1	0.0	-14.8	-11.9	13.4*	-6.4	0.2
Cc1noc2ncnc(Oc3ccccc3Cl)c12	3.1	-4.3	16.8	0.3	-0.5	42.9*
CCCNC(=O)C[C@H]1CC[C@@H]2[C@H](COc3ccc(NC(=O)Nc4ccccc4)cc3C(=O)N2C)O1	.	.	.	.	.	-0.2
Cc1ccc(S(=O)(=O)NC(CC(=O)OCc2ccccc2)C(=O)OCc2ccccc2)cc1 (stereo not given)	.	.	.	.	.	29.6*
CCOC(=O)c1sc(-c2ccc(Br)cc2)cc1N	-6.5	-2.3	-12.9	15.6*	-7.3	0.2
O=[N+]([O-])c1ccc(N/N=C/c2ccc(O)c(O)c2O)c(S(=O)(=O)N2CCOCC2)c1	.	-11.1	26.6	22.8*	.	-0.3
COc1ccc(OC)c2[nH]c(=O)c(CCNC(=O)c3cccs3)cc12	19.1	-16.8	-3.1	-1.9	-0.5	43.9*
